Measured values from ChEMBL document CHEMBL4152378, “Discovery of a Branched Peptide That Recognizes the Rev Response Element (RRE) RNA and Blocks HIV-1 Replication” (J Med Chem, 2018).
pKd: −log10 of the molar value. Residues, ends and D or L forms follow the SMILES beside them. *: point of attachment. X1 = N[C@@H](CCCCNC(=O)c1cnccn1)C(=O)N[C@@H](CCCCNC(=O)c1cnccn1)C(=O)N[C@@H](CCCCNC(=O)c1cnccn1)C(=O)*; Pyrazinecarbonyl = O=C(c1cnccn1)*

Assay: Binding affinity to HIV1 rev response element 2B RNA by 2-AP based displacement assay
Design: species or system Human immunodeficiency virus 1
Procedure, shortened: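 2-AP-labeled RRE IIB (0.1 μM) refolded at 95 °C 3 min, snap-cooled; titrated with peptide 0–20 μM in 10 mM potassium phosphate, 100 mM KCl, 1 mM MgCl2, 20 mM NaCl, pH 7.0; excitation 310 nm, emission decrease at 372 nm; Kd from Hill fit; at least duplicate, SD. Competition lines include 10-fold excess unlabeled RNA/DNA competitor.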

Q: With `N=C(N)N[C@@H]1C[C@H](C(=O)N2C[C@H](NC(=N)N)C[C@@H]2C(=O)N[C@@H](CCCCNC(=O)c2cnccn2)C(=O)N[C@@H](Cc2ccc(O)cc2)C(N)=O)N(C(=O)[C@H](CCCCNC(=O)[C@H](CCCCNC(=O)c2cnccn2)NC(=O)[C@H]2C[C@@H](N)CN2C(=O)[C@H]2C[C@@H](NC(=N)N)CN2)NC(=O)[C@H](CCCCNC(=O)c2cnccn2)NC(=O)[C@H]2C[C@@H](N)CN2C(=O)[C@H]2C[C@@H](NC(=N)N)CN2)C1` as the compound, how does the pKd read?
A: 5.89

Q: With `N=C(N)N[C@@H]1C[C@H](C(=O)N2C[C@H](N)C[C@@H]2C(=O)N[C@@H](Cc2ccc(O)cc2)C(N)=O)N(C(=O)[C@H]2C[C@@H](N)CN2C(=O)[C@H](CCCCNC(=O)[C@H]2C[C@@H](N)CN2C(=O)[C@H]2C[C@@H](NC(=N)N)CN2C(=O)[C@H]2C[C@@H](N)CN2)NC(=O)[C@H]2C[C@@H](N)CN2C(=O)[C@H]2C[C@@H](NC(=N)N)CN2C(=O)[C@H]2C[C@@H](N)CN2)C1` as the compound, how does the pKd read?
A: 6.14

Q: With `N=C(N)N[C@@H]1C[C@H](C(=O)N[C@@H](CCCCNC(=O)c2cnccn2)C(=O)N2C[C@H](N)C[C@@H]2C(=O)N[C@@H](Cc2ccc(O)cc2)C(N)=O)N(C(=O)[C@H](CCCCNC(=O)[C@H]2C[C@@H](N)CN2C(=O)[C@H]2C[C@@H](N)CN2C(=O)[C@H]2C[C@@H](NC(=N)N)CN2)NC(=O)[C@H]2C[C@@H](N)CN2C(=O)[C@H]2C[C@@H](N)CN2C(=O)[C@H]2C[C@@H](NC(=N)N)CN2)C1` as the compound, how does the pKd read?
A: 5.88

Q: With `N=C(N)N[C@H]1CN[C@@H](C(=O)N2C[C@H](N)C[C@@H]2C(=O)N2C[C@H](N)C[C@@H]2C(=O)NCCCC[C@H](NC(=O)[C@H]2C[C@@H](N)CN2C(=O)[C@H]2C[C@@H](N)CN2C(=O)[C@H]2C[C@@H](NC(=N)N)CN2)C(=O)N[C@@H](CCCCNC(=O)c2cnccn2)C(=O)N[C@@H](Cc2cccc3ccccc23)C(=O)N2C[C@H](N)C[C@@H]2C(=O)N[C@@H](Cc2ccc(O)cc2)C(N)=O)C1` as the compound, how does the pKd read?
A: 5.53

Q: With `NC(=O)[C@H](Cc1ccc(O)cc1)NC(=O)[C@H](CCCCNC(=O)c1cnccn1)NC(=O)[C@H](CCCCNC(=O)c1cnccn1)NC(=O)[C@H](CCCCNC(=O)c1cnccn1)NC(=O)[C@H](CCCCNC(=O)[C@H](CCCCNC(=O)c1cnccn1)NC(=O)[C@H](CCCCNC(=O)c1cnccn1)NC(=O)[C@@H](N)CCCCNC(=O)c1cnccn1)NC(=O)[C@H](CCCCNC(=O)c1cnccn1)NC(=O)[C@H](CCCCNC(=O)c1cnccn1)NC(=O)[C@@H](N)CCCCNC(=O)c1cnccn1` (H-K(Pyrazinecarbonyl)K(Pyrazinecarbonyl)K(Pyrazinecarbonyl)K(X1)K(Pyrazinecarbonyl)K(Pyrazinecarbonyl)K(Pyrazinecarbonyl)Y-NH2) as the compound, how does the pKd read?
A: < 5.00

Q: With `N=C(N)N[C@@H]1C[C@H](C(=O)N[C@@H](Cc2ccc(O)cc2)C(N)=O)N(C(=O)[C@H](CCCCNC(=O)c2ccc(B(O)O)cc2)NC(=O)[C@H](CCCCNC(=O)c2ccc(B(O)O)cc2)NC(=O)[C@H](CCCCNC(=O)[C@H]2C[C@@H](N)CN2C(=O)[C@H]2C[C@@H](N)CN2C(=O)[C@H]2C[C@@H](NC(=N)N)CN2)NC(=O)[C@H]2C[C@@H](N)CN2C(=O)[C@H]2C[C@@H](N)CN2C(=O)[C@H]2C[C@@H](NC(=N)N)CN2)C1` as the compound, how does the pKd read?
A: 5.35

Q: With `N=C(N)N[C@H]1CN[C@@H](C(=O)N2C[C@H](N)C[C@@H]2C(=O)N[C@@H](Cc2cccc3ccccc23)C(=O)NCCCC[C@H](NC(=O)[C@H](Cc2cccc3ccccc23)NC(=O)[C@H]2C[C@@H](N)CN2C(=O)[C@H]2C[C@@H](NC(=N)N)CN2)C(=O)NCCN(CC(=O)NCCN(CC(=O)N[C@@H](Cc2cccc3ccccc23)C(=O)N[C@@H](Cc2ccc(O)cc2)C(N)=O)C(=O)Cn2cnc3c(=O)[nH]c(N)nc32)C(=O)Cn2cnc3c(=O)[nH]c(N)nc32)C1` as the compound, how does the pKd read?
A: 6.18

Q: With `N=C(N)N[C@H]1CN[C@@H](C(=O)N2C[C@H](N)C[C@@H]2C(=O)NCCN(CC(=O)NCCCC[C@H](NC(=O)CN(CCNC(=O)[C@H]2C[C@@H](N)CN2C(=O)[C@H]2C[C@@H](NC(=N)N)CN2)C(=O)Cn2cnc3c(=O)[nH]c(N)nc32)C(=O)NCCN(CC(=O)N[C@@H](CCCCNC(=O)c2ccc(B3OC(=O)c4cc(O)ccc4O3)cc2)C(=O)N[C@@H](CCCCNC(=O)c2cnccn2)C(=O)N[C@@H](Cc2ccc(O)cc2)C(N)=O)C(=O)Cn2cnc3c(=O)[nH]c(N)nc32)C(=O)Cn2cnc3c(=O)[nH]c(N)nc32)C1` as the compound, how does the pKd read?
A: 5.93

Q: With `N=C(N)N[C@H]1CN[C@@H](C(=O)N2C[C@H](N)C[C@@H]2C(=O)N2C[C@H](N)C[C@@H]2C(=O)NCCCC[C@H](NC(=O)[C@H]2C[C@@H](N)CN2C(=O)[C@H]2C[C@@H](N)CN2C(=O)[C@H]2C[C@@H](NC(=N)N)CN2)C(=O)N[C@@H](CCCCNC(=O)c2cnccn2)C(=O)NCCN(CC(=O)N2C[C@H](N)C[C@@H]2C(=O)N[C@@H](Cc2ccc(O)cc2)C(N)=O)C(=O)Cn2cnc3c(=O)[nH]c(N)nc32)C1` as the compound, how does the pKd read?
A: 5.99

Q: With `N=C(N)N[C@H]1CN[C@@H](C(=O)N[C@@H](CCCCNC(=O)c2ccc(B3OC(=O)c4cc(O)ccc4O3)cc2)C(=O)N[C@@H](CCCCNC(=O)c2ccc(B3OC(=O)c4cc(O)ccc4O3)cc2)C(=O)NCCCC[C@H](NC(=O)[C@H](CCCCNC(=O)c2ccc(B3OC(=O)c4cc(O)ccc4O3)cc2)NC(=O)[C@H](CCCCNC(=O)c2ccc(B3OC(=O)c4cc(O)ccc4O3)cc2)NC(=O)[C@H]2C[C@@H](NC(=N)N)CN2)C(=O)N[C@@H](CCCCNC(=O)c2ccc(B3OC(=O)c4cc(O)ccc4O3)cc2)C(=O)N[C@@H](CCCCNC(=O)c2cnccn2)C(=O)N[C@@H](Cc2cccc3ccccc23)C(=O)N[C@@H](Cc2ccc(O)cc2)C(N)=O)C1` as the compound, how does the pKd read?
A: < 5.00

Q: With `N=C(N)N[C@@H]1C[C@H](C(=O)N[C@@H](Cc2ccc(O)cc2)C(N)=O)N(C(=O)[C@H](Cc2cccc3ccccc23)NC(=O)[C@H](CCCCNC(=O)c2cnccn2)NC(=O)[C@H](CCCCNC(=O)[C@H](Cc2cccc3ccccc23)NC(=O)[C@H](CCCCNC(=O)c2ccc(B3OC(=O)c4cc(O)ccc4O3)cc2)NC(=O)[C@H]2C[C@@H](NC(=N)N)CN2)NC(=O)[C@H](Cc2cccc3ccccc23)NC(=O)[C@H](CCCCNC(=O)c2ccc(B3OC(=O)c4cc(O)ccc4O3)cc2)NC(=O)[C@H]2C[C@@H](NC(=N)N)CN2)C1` as the compound, how does the pKd read?
A: 5.30

Q: With `N=C(N)N[C@@H]1C[C@H](C(=O)N2C[C@H](N)C[C@@H]2C(=O)N[C@@H](Cc2ccc(O)cc2)C(N)=O)N(C(=O)CN(CCNC(=O)[C@H](CCCCNC(=O)[C@H]2C[C@@H](NC(=N)N)CN2C(=O)[C@H]2C[C@@H](N)CN2C(=O)[C@@H](N)CCCCNC(=O)c2cnccn2)NC(=O)[C@H]2C[C@@H](NC(=N)N)CN2C(=O)[C@H]2C[C@@H](N)CN2C(=O)[C@@H](N)CCCCNC(=O)c2cnccn2)C(=O)Cn2cnc3c(=O)[nH]c(N)nc32)C1` as the compound, how does the pKd read?
A: 5.95

Q: With `N=C(N)N[C@H]1CN[C@@H](C(=O)N2C[C@H](N)C[C@@H]2C(=O)N2C[C@H](N)C[C@@H]2C(=O)NCCCC[C@H](NC(=O)[C@H]2C[C@@H](N)CN2C(=O)[C@H]2C[C@@H](N)CN2C(=O)[C@H]2C[C@@H](NC(=N)N)CN2)C(=O)NCCN(CC(=O)NCCN(CC(=O)N2C[C@H](N)C[C@@H]2C(=O)N[C@@H](Cc2ccc(O)cc2)C(N)=O)C(=O)Cn2cnc3c(=O)[nH]c(N)nc32)C(=O)Cn2cnc3c(=O)[nH]c(N)nc32)C1` as the compound, how does the pKd read?
A: 5.75

Q: With `NC(=O)[C@H](Cc1ccc(O)cc1)NC(=O)[C@H]1C[C@@H](N)CN1C(=O)CN(CCNC(=O)[C@H](CCCCNC(=O)c1cnccn1)NC(=O)[C@H](CCCCNC(=O)[C@H](Cc1cccc2ccccc12)NC(=O)[C@H](CCCCNC(=O)c1ccc(B(O)O)cc1)NC(=O)[C@H]1C[C@@H](N)CN1)NC(=O)[C@H](Cc1cccc2ccccc12)NC(=O)[C@H](CCCCNC(=O)c1ccc(B(O)O)cc1)NC(=O)[C@H]1C[C@@H](N)CN1)C(=O)Cn1cnc2c(=O)[nH]c(N)nc21` as the compound, how does the pKd read?
A: 5.50
